Assays:
[1] = system: refractory head and neck cancer; conditions: intratumoral, three weekly doses at 10–15 mg/cm; cited from earlier work
[2] = Plasma pharmacokinetics of oral terameprocol, GATOR trial; assay type: in vivo, human; conditions: for AUC(0-inf): AUCINF
[3] = system: recurrent high-grade glioma; assay: Tumor response and survival, GATOR trial; assay type: in vivo, human; conditions: oral, 19 participants
How it was run: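 Oral dosing 1,200–6,000 mg/day, days 1–5 every 28 days, in recurrent grade III–IV glioma. OS ran from registration to death from any cause, censored at last known alive. PFS ran from registration to progression, censored if still on treatment or at last progression-free date. Medians by Kaplan–Meier; confidence intervals by Brookmeyer-Crowley method.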

[4] = IV 1,700 mg/day (MTD), 5 days/month; cited from earlier work
[5] = system: recurrent high-grade gliomas; conditions: IV; cited from earlier work
dogs = assay: 28-day oral toxicity study in dogs; assay type: in vivo, Beagle Dog; conditions: continuous 28-day schedule
[6] = system: advanced refractory solid tumors; conditions: intravenous; cited from earlier work
[7] = system: advanced acute myeloid leukemia or myelodysplastic syndrome; conditions: intravenous; cited from earlier work
[8] = system: patients with recurrent high-grade gliomas; conditions: IV; cited from earlier work
[9] = oral 6,000 mg fed, cycle 1 day 4, actual values of 2 patients

SMILES: COc1ccc(C[C@@H](C)[C@@H](C)Cc2ccc(OC)c(OC)c2)cc1OC [terameprocol, meso-tetra-O-methyl nordihydroguaiaretic acid]
- total necrosis of the injection site, patients [1]: 2/3
- Cmax ([2]; human, plasma, po, 1200 mg, Cmax, oral 1,200 mg fasted, cycle 1 day 1, mean ± SD): 30 ± 10 ng/mL
- Cmax ([2]; human, plasma, po, 1200 mg, Cmax, oral 1,200 mg fasted, cycle 1 day 4, mean ± SD): 30 ± 30 ng/mL
- half-life ([2]; human, plasma, po, 1200 mg, T1/2, oral 1,200 mg fasted, cycle 1 day 1, 1 patient): 1.9 h
- Cmax ([2]; human, plasma, po, 2400 mg, Cmax, oral 2,400 mg fasted, cycle 1 day 1, mean ± SD): 100 ± 50 ng/mL
- Cmax ([2]; human, plasma, po, 2400 mg, Cmax, oral 2,400 mg fasted, cycle 1 day 4, mean ± SD): 100 ± 60 ng/mL
- half-life ([2]; human, plasma, po, 2400 mg, T1/2, oral 2,400 mg fasted, cycle 1 day 4, mean ± SD): 24.8 ± 6.2 h
- Cmax ([2]; human, plasma, po, 3600 mg, Cmax, oral 3,600 mg fasted, cycle 1 day 1, mean ± SD): 280 ± 190 ng/mL
- Cmax ([2]; human, plasma, po, 3600 mg, Cmax, oral 3,600 mg fasted, cycle 1 day 4, mean ± SD): 250 ± 140 ng/mL
- half-life ([2]; human, plasma, po, 3600 mg, T1/2, oral 3,600 mg fasted, cycle 1 day 1, mean ± SD): 6 ± 0.6 h
- half-life ([2]; human, plasma, po, 3600 mg, T1/2, oral 3,600 mg fasted, cycle 1 day 4, mean ± SD): 6.5 ± 0.8 h
- Cmax ([2]; human, plasma, po, 4800 mg, Cmax, oral 4,800 mg fed, cycle 1 day 4, 1 patient): 230 ng/mL
- half-life ([2]; human, plasma, po, 4800 mg, T1/2, oral 4,800 mg fed, cycle 1 day 4, 1 patient): 10.7 h
- Tmax ([2]; human, plasma, po, 4800 mg, oral 4,800 mg fed, cycle 1 day 4, 1 patient): 5.9 h
- AUC(0-inf) ([2]; human, plasma, po, 6000 mg, oral 6,000 mg fasted, cycle 1 day 1, 1 patient): 1900 ng·h/mL
- AUC(0-inf) ([2]; human, plasma, po, 6000 mg, oral 6,000 mg fed, cycle 1 day 1, mean ± SD): 2400 ± 1800 ng·h/mL
- Cmax ([2]; human, plasma, po, 6000 mg, Cmax, oral 6,000 mg fasted, cycle 1 day 1, mean ± SD): 200 ± 120 ng/mL
- Cmax ([2]; human, plasma, po, 6000 mg, Cmax, oral 6,000 mg fed, cycle 1 day 1, mean ± SD): 330 ± 310 ng/mL
- Cmax ([2]; human, plasma, po, 6000 mg, Cmax, oral 6,000 mg fed, cycle 1 day 4, mean ± SD): 600 ± 570 ng/mL
- half-life ([2]; human, plasma, po, 6000 mg, T1/2, oral 6,000 mg fasted, cycle 1 day 4, 1 patient): 14.9 h
- half-life ([2]; human, plasma, po, 6000 mg, T1/2, oral 6,000 mg fed, cycle 1 day 1, mean ± SD): 6.6 ± 2.2 h
- Tmax ([2]; human, plasma, po, 6000 mg, oral 6,000 mg fasted, cycle 1 day 1, median (range; n)): 4 h
- Tmax ([2]; human, plasma, po, 6000 mg, oral 6,000 mg fed, cycle 1 day 1, median (range; n)): 4.1 h
- Tmax ([2]; human, plasma, po, 6000 mg, oral 6,000 mg fed, cycle 1 day 4, median (range; n)): 8 h
- T1/2 ([2]; oral 1,200 mg fasted, cycle 1 day 4, actual values of 2 patients): 3.1 h
- AUCINF ([2]; oral 2,400 mg fasted, cycle 1 day 1, actual values of 2 patients): 0.7 μg∗h/mL
- T1/2 ([2]; oral 6,000 mg fasted, cycle 1 day 1, actual values of 2 patients): 14.9 h
- Cmax ([2]; oral 6,000 mg fasted, cycle 1 day 4, actual values of 2 patients): 150 ng/mL
- AUCINF [2, 9]: 4.4 μg∗h/mL
- T1/2 [2, 9]: 6.5 h
- partial or complete responses [3]: no partial or complete responses
- median AUC [4]: 31.3 μg∗h/mL
- objective responses [5]: no objective responses
- tolerability (dogs): well tolerated
- dose at which DLT was demonstrated [6]: 3,300 mg/day
- partial response [6]: 1/29
- stable disease [6]: 6/29
- stable disease [7]: five
- myelosuppression [8]: nor did terameprocol cause significant myelosuppression
